≈ marks a conversion by molar mass, not a printed value.
Columns and labels:
[1] = target: T1, Energy-coupling factor transporter transmembrane protein EcfT (Lactobacillus casei) (UniProt A0A510WMC0); experiment: Inhibition of Lactobacillus casei ECF-FolT assessed as inhibition of radiolabelled folic acid uptake at 50 uM pre-incubated for 10 mins followed tritium labeled folic acid addition measured after 30 mins by liquid scintillation analysis relative to control; conditions: Lacticaseibacillus casei, time 40.0 min
T1 sequence (whole entry): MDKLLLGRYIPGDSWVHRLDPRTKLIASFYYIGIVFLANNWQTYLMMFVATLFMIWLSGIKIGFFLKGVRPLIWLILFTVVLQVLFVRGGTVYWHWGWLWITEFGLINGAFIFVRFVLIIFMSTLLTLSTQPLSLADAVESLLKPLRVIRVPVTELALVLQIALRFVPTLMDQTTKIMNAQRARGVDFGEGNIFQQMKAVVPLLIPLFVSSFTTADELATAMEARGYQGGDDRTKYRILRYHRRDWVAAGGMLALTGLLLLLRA
In short: (§1)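 Whole-cell *L. casei* assay of ECF-FolT-mediated folate uptake. Compounds were first tested at 50 μM and reported as % inhibition. IC50 was determined for those giving more than 70% inhibition at 50 μM. Data come from two independent experiments, each run in duplicate.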

[2] = Kinetic solubility of the compound; format: physicochemical; conditions: read-out: Kinetic_solubility
[3] = test system: A549; experiment: Cytotoxicity against human A549 cells assessed as reduction in cell viability measured after 48 hrs by MTT assay; format: toxicity, cell-based
[4] = test system: Streptococcus pneumoniae; experiment: Antibacterial activity against Streptococcus pneumoniae DSM-20566 measured after 24 hrs by CLSI protocol based microbroth dilution method; format: functional
[5] = test system: Staphylococcus aureus; experiment: Antibacterial activity against Staphylococcus aureus Newman measured after 24 hrs by CLSI protocol based microbroth dilution method; format: functional
[6] = test system: HEK293; experiment: Cytotoxicity against HEK293 cells assessed as reduction in cell viability measured after 48 hrs by MTT assay; format: toxicity, cell-based, Homo sapiens
[7] = target: T2, Energy-coupling factor transporter transmembrane protein EcfT (Lactobacillus casei, UniProt A0A510WMC0); experiment: Inhibition of Lactobacillus casei ECF-FolT assessed as inhibition of radiolabelled folic acid uptake pre-incubated for 10 mins followed tritium labeled folic acid addition measured after 30 mins by liquid scintillation analysis; design: species or system Lacticaseibacillus casei; in short: as §1
T2 sequence (A0A510WMC0 whole entry): T1 sequence (whole entry)

[8] = test system: Enterococcus faecium; experiment: Antibacterial activity against Enterococcus faecium DSM-20477 measured after 24 hrs by CLSI protocol based microbroth dilution method; format: functional
[9] = test system: Streptococcus pneumoniae; experiment: Antibacterial activity against penicillin-resistant Streptococcus pneumoniae DSM-11865 measured after 24 hrs by CLSI protocol based microbroth dilution method; format: functional
[10] = test system: Enterococcus faecium; experiment: Antibacterial activity against vancomycin-resistant Enterococcus faecium DSM-17050 measured after 24 hrs by CLSI protocol based microbroth dilution method; format: functional
[11] = test system: HepG2; experiment: Cytotoxicity against human HepG2 cells assessed as reduction in cell viability measured after 48 hrs by MTT assay; format: toxicity, cell-based

Compound	inhibition [1] [%]	IC50 [7] [µM]	other results
CCCCN(C(=O)Nc1c(-c2ccc(Oc3ccccc3)cc2)csc1C(=O)O)c1ccccc1	100	3.9	solubility kinetic [2]: > 200 µM; IC50 [3]: 49.3 µM; MIC [4]: 4 µM (≈ 1.95 µg/mL); MIC [5]: 16 µM (≈ 7.79 µg/mL); IC50 [6]: 25.5 µM; MIC [8]: 16 µM (≈ 7.79 µg/mL); MIC [9]: 16 µM (≈ 7.79 µg/mL); MIC [10]: 8 µM (≈ 3.89 µg/mL); IC50 [11]: 57 µM
CCCCCCNC(=O)Nc1cc(-c2cccc([N+](=O)[O-])c2)sc1C(=O)O	65.3	43.3	–
CCN(Cc1ccccc1)C(=O)Nc1cc(-c2ccc(Cl)c(Cl)c2)sc1C(=O)O	89.4	11.4	–
O=C(Nc1ccccc1)Nc1cc(-c2ccc(Cl)c(Cl)c2)sc1C(=O)O	86.8	14.4	–
CCCCC(=O)Nc1c(-c2ccc(Cl)c(Cl)c2)csc1C(=O)O	31.8	–	–
CCN(Cc1ccccc1)C(=O)Nc1cc(-c2ccc(C)cc2)sc1C(=O)O	38.9	–	–
CCCCCCNc1c(-c2ccc(Cl)c(Cl)c2)csc1C(=O)O	95.2	–	–
O=C(O)c1sc(-c2ccc(Cl)c(Cl)c2)cc1NC(=O)N(Cc1ccccc1)Cc1ccccc1	85.1	24	–
O=C(NCCc1ccccc1)Nc1cc(-c2ccc(Cl)c(Cl)c2)sc1C(=O)O	91.7	15.3	–
CCN(Cc1ccccc1)C(=O)Nc1cc(-c2ccc(Br)cc2)sc1C(=O)O	52.3	–	–
CCCCCCNC(=O)Nc1scc(-c2ccc(Cl)c(Cl)c2)c1C(=O)O	87.5	18.5	–
CCCCCCNC(=O)Nc1cc(-c2cc(Cl)ccc2Cl)sc1C(=O)O	93.4	21.8	–
CCCCCCNC(=O)Nc1cc(-c2ccc(Cl)c(Cl)c2)sc1C(=O)O	72.2	28.5	–
Nc1c(-c2ccc(Cl)c(Cl)c2)csc1C(=O)O	< 10	–	–
CN(Cc1ccccc1)C(=O)Nc1cc(-c2ccc(Cl)c(Cl)c2)sc1C(=O)O	86.9	10	–
CCCCCCNC(=O)Nc1c(-c2ccc(Cl)c(Cl)c2)csc1C(=O)O	90.6	6	–
CN(C(=O)Nc1cc(-c2ccc(Cl)c(Cl)c2)sc1C(=O)O)c1ccccc1	71.5	23	–
CCN(C(=O)Nc1cc(-c2ccc(Cl)c(Cl)c2)sc1C(=O)O)c1ccccc1	83.2	10.5	–
O=C(O)c1sc(-c2ccc(Cl)c(Cl)c2)cc1NC(=O)N(Cc1ccccc1)c1ccccc1	91.3	2.94	–
CCN(Cc1ccccc1)C(=O)Nc1cc(-c2ccc(C#N)cc2)sc1C(=O)O	18.3	–	–
O=C(NCc1ccccc1)Nc1cc(-c2ccc(Cl)c(Cl)c2)sc1C(=O)O	71.1	17.8	–
CCCCN(C(=O)Nc1cc(-c2ccc(Cl)c(Cl)c2)sc1C(=O)O)c1ccccc1	99.6	2.35	solubility kinetic [2]: 107 µM (≈ 49.4 µg/mL); IC50 [3]: > 100 µM; MIC [4]: 2 µM (≈ 0.927 µg/mL); MIC [5]: 23 µM (≈ 10.7 µg/mL); IC50 [6]: 52.5 µM; MIC [8]: 8 µM (≈ 3.71 µg/mL); MIC [9]: 0.5 µM (≈ 0.232 µg/mL); MIC [10]: 2 µM (≈ 0.927 µg/mL); IC50 [11]: 95.6 µM
CCCCCCNC(=O)Nc1cc(-c2ccc([N+](=O)[O-])cc2)sc1C(=O)O	82.1	25.1	–
CCCCN(C(=O)Nc1c(-c2cc(Cl)ccc2Cl)csc1C(=O)O)c1ccccc1	73.4	17	–
CCN(Cc1ccccc1)C(=O)Nc1cc(-c2cc(Cl)cc(Cl)c2)sc1C(=O)O	22	–	–
CCN(Cc1ccccc1)C(=O)Nc1cc(-c2ccc(OC(F)(F)F)cc2)sc1C(=O)O	67.2	–	–
CCN(Cc1ccccc1)C(=O)Nc1cc(-c2ccc(Oc3ccccc3)cc2)sc1C(=O)O	97	10.1	–

Continued, in another order:

inhibition [1] [%]	Compound	IC50 [7] [µM]	other results
25.1	CCCCCCNC(=O)Nc1cc(-c2ccccc2)sc1C(=O)O	–	–
42.4	NC(=O)Nc1cc(-c2ccc(Cl)c(Cl)c2)sc1C(=O)O	–	–
54.3	COc1ccc(CNC(=O)Nc2cc(-c3ccc(Cl)c(Cl)c3)sc2C(=O)O)cc1	–	–
< 10	CCCCCCNC(=O)Nc1ccsc1C(=O)O	–	–
17.9	CCCCCCNC(=O)Nc1sc(-c2ccc(Cl)c(Cl)c2)cc1C(=O)O	–	–
39.3	CC(C)NC(=O)Nc1cc(-c2ccc(Cl)c(Cl)c2)sc1C(=O)O	–	–
67.9	CCCCCCNC(=O)Nc1cc(-c2ccc(Cl)cc2Cl)sc1C(=O)O	–	–
54	O=C(NCc1ccncc1)Nc1cc(-c2ccc(Cl)c(Cl)c2)sc1C(=O)O	–	–
27.2	CCCCCCNC(=O)Nc1cc(-c2ccc(Cl)cc2)sc1C(=O)O	–	–
57.8	CCCCN(CCc1ccccc1)C(=O)Nc1cc(-c2ccc(Cl)c(Cl)c2)sc1C(=O)O	–	–
36.2	CCCCCCNC(=O)Nc1cc(-c2cccc(Cl)c2)sc1C(=O)O	–	–
0.2	O=C(O)CCCNC(=O)Nc1cc(-c2ccc(Cl)c(Cl)c2)sc1C(=O)O	–	–
42.5	CCCCN(Cc1ccccc1)C(=O)Nc1cc(-c2ccc(Cl)c(Cl)c2)sc1C(=O)O	–	–
27.1	CCCCCCNC(=O)Nc1cc(-c2ccc(C(F)(F)F)cc2)sc1C(=O)O	–	–
58	O=C(NCc1cccnc1)Nc1cc(-c2ccc(Cl)c(Cl)c2)sc1C(=O)O	–	–
59	O=C(NCc1ccccn1)Nc1cc(-c2ccc(Cl)c(Cl)c2)sc1C(=O)O	–	–
65.4	CCCCCCNC(=O)Nc1c(C(=O)O)cccc1-c1ccc(Cl)c(Cl)c1	–	–
52.3	CCCCCCNC(=O)Nc1cc(-c2cccc(C(F)(F)F)c2)sc1C(=O)O	–	–
61.9	CCCCNC(=O)Nc1cc(-c2ccc(Cl)c(Cl)c2)sc1C(=O)O	–	–
12.1	CCCCCCNC(=O)Nc1cc(-c2ccc(OC)cc2)sc1C(=O)O	–	–
59	CCCCCCNC(=O)Nc1cc(-c2ccc(Cl)c(C(F)(F)F)c2)sc1C(=O)O	–	–

From ChEMBL document CHEMBL5131565, “Structure-Guided Optimization of Small-Molecule Folate Uptake Inhibitors Targeting the Energy-Coupling Factor Transporters” (J Med Chem, 2022)
